High-throughput results (PubChem BioAssay)
MrgX1 antag = human MrgX1 receptor antagonism, primary screen; MRGX1-HEK293 calcium flux, Fluo-4, BAM8-22 antagonism; hits give low values; B-score at 10 µM; 310,000 compounds, 1.3% hits; AID 588676;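 active = calcium-response B-score plate-corrected more than 3 library SD below zero, starting fluorescence within 5 deviations, no agonist response on first addition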;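 also: peak minus trough fluorescence over baseline after final BAM8-22 challenge near maximal dose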
Target sequence (Q96LB2 whole entry, looked up): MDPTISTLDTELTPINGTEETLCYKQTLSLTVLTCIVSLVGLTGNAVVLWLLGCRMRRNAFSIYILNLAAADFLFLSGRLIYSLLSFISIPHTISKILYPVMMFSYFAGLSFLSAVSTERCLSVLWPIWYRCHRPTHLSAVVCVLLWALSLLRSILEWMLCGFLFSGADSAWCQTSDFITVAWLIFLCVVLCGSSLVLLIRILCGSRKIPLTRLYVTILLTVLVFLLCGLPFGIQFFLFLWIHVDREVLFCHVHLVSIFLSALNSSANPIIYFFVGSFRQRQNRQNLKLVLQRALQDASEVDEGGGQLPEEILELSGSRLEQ
MrgX1 agonist = human MrgX1 receptor agonism, primary screen; Q96LB2; MrgX1-HEK293 cells, Fluo-4 calcium fluorescence, agonist mode; hits give high values; B-score at 10 µM; 310,000 compounds, 0.44% hits;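 active = calcium response B-score plate-corrected fluorescence ratio at least 3 library SD, with starting fluorescence B-score inside 5 SD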
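Material: MrgX1-expressing HEK293 cells / Dosing: compound as first of three additions / Incubation: overnight seeding, then 1 h dark dye loading / Signal: Fluo-4 NW calcium fluorescence / Evaluation: B-scored fluorescence response ratio / Benchmarks: positive and negative control wells on each plate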
RGS4 act = potentiators or activators of RGS4; B-score at 10 µM; HEK293 M3R/inducible RGS4, carbachol calcium flux Fluo4; hits give low values; 310,000 compounds, 0.92% hits;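 active = B-score of the integrated calcium signal more than 4 SD below the library mean, with starting fluorescence not abnormally high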;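 also: negative B-score means reduced calcium response which marks RGS4 activation or potentiation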
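Also added: carbachol at ECmax as muscarinic agonist stimulus; Assay system: HEK293 cells with stable M3R and inducible RGS4; Timing: overnight RGS4 induction, 30 min dye load 37 °C, 20 min compound RT; Measured by: Fluo4-AM (2 µM) calcium-flux fluorescence, kinetic read.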
MrgX1 PAM = allosterically activates human MrgX1 receptor signaling. Q96LB2. B-score at 10 µM. 310,000 compounds, 0.63% hits. MrgX1-HEK293, Fluo-4 calcium flux, FDSS; hits give high values. AID 588675;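 active = plate-corrected calcium response at least 3 library SD above typical, normal starting fluorescence, not activating the receptor alone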;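 also: compound read alongside a low EC10 to EC30 dose of BAM8-22 agonist; peak minus trough fluorescence over baseline measured at the second addition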
RGS4 inh = human RGS4 inhibition. P49798. HEK293 M3R/RGS4 inducible, Fluo-4 calcium flux; hits give high values; triggered by carbachol at its EC20. B-score at 10 µM. 310,000 compounds, 0.45% hits. AID 463165;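 active = B-score, a plate-corrected calcium signal, over three deviations above library mean, with baseline fluorescence within five deviations of library mean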;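 also: RGS4 expression induced by doxycycline in cells with stable M3 receptor; B-score is computed from the integrated fluorescence ratio over baseline after carbachol; higher B-score means a larger calcium signal and so more RGS4 inhibition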
Target sequence (P49798 whole entry, looked up): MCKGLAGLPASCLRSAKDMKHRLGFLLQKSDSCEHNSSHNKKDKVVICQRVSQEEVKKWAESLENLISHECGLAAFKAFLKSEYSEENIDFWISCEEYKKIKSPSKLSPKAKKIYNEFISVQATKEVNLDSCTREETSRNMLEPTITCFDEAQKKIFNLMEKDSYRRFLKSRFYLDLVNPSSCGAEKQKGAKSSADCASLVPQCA
Numbers stand for hits. Compounds with a hit are over-represented: about 3.5% of the library has one in this group of screens.

What do the screens show for `O=C(/C=C/c1ccccc1)CC(=O)c1ccccc1O`?
MrgX1 antag: inactive; MrgX1 agonist: inactive; RGS4 act: inactive; MrgX1 PAM: inactive; RGS4 inh: inactive

What do the screens show for `CN(C(=O)COC(=O)c1ccccc1Nc1ccccc1)c1c(N)n(Cc2ccccc2)c(=O)[nH]c1=O`?
MrgX1 antag: -7; MrgX1 agonist: inactive; RGS4 act: inactive; MrgX1 PAM: inactive; RGS4 inh: inactive

How did COc1ccc(CNC(=O)CCN2C(=O)c3ccccc3C2=O)cc1OC do in these assays?
MrgX1 antag: inactive; MrgX1 agonist: inactive; RGS4 act: inactive; MrgX1 PAM: inactive; RGS4 inh: inactive

What do the screens show for `CC(/C=N\NC(=O)c1ccc2c(c1)OCO2)c1ccccc1` (configuration not stated)?
MrgX1 antag: inactive; MrgX1 agonist: inactive; RGS4 act: inactive; MrgX1 PAM: inactive; RGS4 inh: inactive

How did CCCOc1ccccc1C(=O)N(Cc1cccc(Br)c1)C1CCS(=O)(=O)C1 (configuration not stated) do in these assays?
MrgX1 antag: inactive; MrgX1 agonist: inactive; RGS4 act: inactive; MrgX1 PAM: inactive; RGS4 inh: inactive

Results for O=C(COC(=O)/C=C/c1ccccc1)NCC1CCCO1 (configuration not stated) ?
MrgX1 antag: inactive; MrgX1 agonist: inactive; RGS4 act: inactive; MrgX1 PAM: 9.8; RGS4 inh: inactive

How did O=C(NCc1ccc2c(c1)OCO2)C1CCCN1C(=O)Nc1ccc(Cl)cc1 (configuration not stated) do in these assays?
MrgX1 antag: inactive; MrgX1 agonist: inactive; RGS4 act: inactive; MrgX1 PAM: inactive; RGS4 inh: inactive

What do the screens show for `CSc1ccc(C2C(C#N)=C(N)Oc3c2ccc(=O)c2c(C)oc(C)c32)cc1` (configuration not stated)?
MrgX1 antag: inactive; MrgX1 agonist: inactive; RGS4 act: inactive; MrgX1 PAM: 9.8; RGS4 inh: inactive

How did C=CCOc1ccc(/C=C/C(=O)OCC(=O)N(C)CC(=O)Nc2ccc(F)cc2)cc1 do in these assays?
MrgX1 antag: inactive; MrgX1 agonist: inactive; RGS4 act: inactive; MrgX1 PAM: inactive; RGS4 inh: inactive

How did Cc1ccc(C(=O)N/C(=C/c2ccc(-c3ccc([N+](=O)[O-])cc3)o2)C(=O)NCCCN(C)C)cc1 do in these assays?
MrgX1 antag: inactive; MrgX1 agonist: 45; RGS4 act: inactive; MrgX1 PAM: inactive; RGS4 inh: inactive

Results for CCCc1cc(=O)oc2cc(OC(=O)CN3C(=O)NC4(CCCC4)C3=O)ccc12 ?
MrgX1 antag: -8.6; MrgX1 agonist: inactive; RGS4 act: inactive; MrgX1 PAM: inactive; RGS4 inh: inactive

How did CCCCn1c(=O)[nH]c(=O)c2c1ncn2Cc1ccco1 do in these assays?
MrgX1 antag: inactive; MrgX1 agonist: inactive; RGS4 act: inactive; MrgX1 PAM: inactive; RGS4 inh: inactive

How did CCCCN(CCCC)C(=O)C1CC=CCC1C(=O)O (configuration not stated) do in these assays?
MrgX1 antag: -5.94; MrgX1 agonist: inactive; RGS4 act: inactive; MrgX1 PAM: inactive; RGS4 inh: inactive

What do the screens show for `CC(O)CNc1nc2ccccc2n1CC(=O)NCC(F)(F)F` (configuration not stated)?
MrgX1 antag: inactive; MrgX1 agonist: inactive; RGS4 act: inactive; MrgX1 PAM: inactive; RGS4 inh: inactive

Results for Cc1cccc(OCC(=O)Nc2ccccc2N2CCCCC2)c1C ?
MrgX1 antag: inactive; MrgX1 agonist: inactive; RGS4 act: inactive; MrgX1 PAM: inactive; RGS4 inh: inactive

Results for CCOc1ccccc1NC(=O)C1(S(=O)(=O)c2ccc(Cl)cc2)CC1 ?
MrgX1 antag: inactive; MrgX1 agonist: inactive; RGS4 act: -7.05; MrgX1 PAM: inactive; RGS4 inh: inactive

Results for CCN1C(=S)SC(=O)C1=C1C=C(C)N(CCO)C(C)=C1 ?
MrgX1 antag: inactive; MrgX1 agonist: 38; RGS4 act: inactive; MrgX1 PAM: inactive; RGS4 inh: inactive

How did O=C(O)/C=C/C(=O)NCc1ccccc1 do in these assays?
MrgX1 antag: inactive; MrgX1 agonist: inactive; RGS4 act: inactive; MrgX1 PAM: inactive; RGS4 inh: inactive

What do the screens show for `Cc1cc(C)c(C(=O)C(C)OC(=O)C2=COCCO2)cc1C` (configuration not stated)?
MrgX1 antag: inactive; MrgX1 agonist: inactive; RGS4 act: inactive; MrgX1 PAM: 7.6; RGS4 inh: inactive

How did Cc1ccc(S(=O)(=O)NCC(C)n2cncn2)cc1 (configuration not stated) do in these assays?
MrgX1 antag: inactive; MrgX1 agonist: inactive; RGS4 act: inactive; MrgX1 PAM: inactive; RGS4 inh: inactive

What do the screens show for `COc1cc(CC(=O)N(C)CC(=O)Nc2cc(C)ccc2C)cc(OC)c1OC`?
MrgX1 antag: inactive; MrgX1 agonist: inactive; RGS4 act: inactive; MrgX1 PAM: inactive; RGS4 inh: inactive

How did Cc1cc2c(cc1S(=O)(=O)Nc1ccc(OC(F)(F)F)cc1)OCC(=O)N2 do in these assays?
MrgX1 antag: inactive; MrgX1 agonist: inactive; RGS4 act: inactive; MrgX1 PAM: inactive; RGS4 inh: inactive

Results for COC(=O)c1ccc(N)c(N=CC2=C(O)CC(C)(C)CC2=O)c1 ?
MrgX1 antag: inactive; MrgX1 agonist: 27.1; RGS4 act: inactive; MrgX1 PAM: inactive; RGS4 inh: inactive

What do the screens show for `N=C(N)c1ccc(OCCCCCOc2ccc(C(=N)N)cc2)cc1`?
MrgX1 antag: inactive; MrgX1 agonist: 34.2; RGS4 act: inactive; MrgX1 PAM: inactive; RGS4 inh: inactive

What do the screens show for `O=C(Nc1cccc(-c2nc3ccccc3s2)c1)c1cc(=O)c2ccccc2o1`?
MrgX1 antag: inactive; MrgX1 agonist: inactive; RGS4 act: inactive; MrgX1 PAM: inactive; RGS4 inh: inactive

How did COC(=O)CSc1nc(N)c(C#N)c(-c2ccco2)c1C#N do in these assays?
MrgX1 antag: inactive; MrgX1 agonist: inactive; RGS4 act: inactive; MrgX1 PAM: inactive; RGS4 inh: inactive

Results for CCCCn1c(N)c(N(CCOC)C(=O)c2ccc3c(c2)C(=O)N(c2ccccc2C)C3=O)c(=O)[nH]c1=O ?
MrgX1 antag: inactive; MrgX1 agonist: inactive; RGS4 act: inactive; MrgX1 PAM: inactive; RGS4 inh: inactive

How did Cc1sc(NC(=O)C2CCCCC2C(=O)O)c(C(N)=O)c1-c1ccccc1 (configuration not stated) do in these assays?
MrgX1 antag: inactive; MrgX1 agonist: inactive; RGS4 act: inactive; MrgX1 PAM: inactive; RGS4 inh: inactive

What do the screens show for `OC(CNC1CCCCC1)COCCOc1ccc(Br)cc1` (configuration not stated)?
MrgX1 antag: -9.2; MrgX1 agonist: inactive; RGS4 act: inactive; MrgX1 PAM: inactive; RGS4 inh: inactive

Results for CC(OC(=O)c1cccc([N+](=O)[O-])c1)C(=O)NCc1ccc2c(c1)OCO2 (configuration not stated) ?
MrgX1 antag: -5.9; MrgX1 agonist: inactive; RGS4 act: inactive; MrgX1 PAM: inactive; RGS4 inh: inactive

Results for CCOc1cccc(CN2CCCC(C(=O)Nc3cccc(-n4cccn4)c3)C2)c1 (configuration not stated) ?
MrgX1 antag: inactive; MrgX1 agonist: inactive; RGS4 act: inactive; MrgX1 PAM: inactive; RGS4 inh: inactive

What do the screens show for `CN1[C@@H]2CC(OC(=O)[C@H](CO)c3ccccc3)C[C@H]1[C@@H]1O[C@@H]12` (some centres not stated)?
MrgX1 antag: inactive; MrgX1 agonist: inactive; RGS4 act: -7.1; MrgX1 PAM: inactive; RGS4 inh: inactive
